How the values were obtained:
Mus musculus [1] = assay: Prehensile effect in mice was tested when the compound was administered perorally; assay type: functional; details: po
How it was run: (§1)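 Oral dosing of male Royal Hart mice (20–25 g), scored by a modified Irwin behavioural screen. ED50 (mg/kg) estimated by probit analysis; at least 20 animals per drug.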

[2] = Acute toxicity in rats after 72 hours when administered perorally; assay type: organism-based; details: rat, in vivo, po
How it was run: (§2)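 Male Wistar rats (130–160 g) dosed orally; lethality read at 2 h and 72 h. LD50 (mg/kg) derived by probit analysis (Miller–Tainter), using a minimum of 20 animals per drug.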

Rattus norvegicus [3] = assay: Hypomotility effect in rats was tested when the compound was administered perorally; assay type: functional; details: po
How it was run: (§3)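 Modified Irwin behavioural observation in male Wistar rats (130–160 g). ED50 (mg/kg) obtained by probit analysis; minimum 20 animals per drug.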

Mus musculus [4] = assay: Hypomotility effect in mice was tested when the compound was administered perorally; assay type: functional; details: po
How it was run: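 Modified Irwin behavioral observation in male Royal Hart mice (20–25 g), observed for 2 h after dosing. ED50 (mg/kg) estimated by probit analysis per Miller and Tainter. At least 20 animals per drug.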

Mus musculus [5] = assay: Docility effect in mice was tested when the compound was administered ip; assay type: functional
How it was run: (§4)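 Modified Irwin observational screen in male Royal Hart mice (20–25 g). ED50 (mg/kg) by probit analysis; at least 20 animals per drug.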

Mus musculus [6] = assay: Compound was tested for rotarod motor coordination in mice when administered perorally; assay type: functional; details: po
How it was run: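 Modified Dunham–Miya rotarod test. Groups of five male Royal Hart mice (20–25 g) were trained on a 15 rpm corrugated rod for 60–90 s, then retested 30 and 60 min after drug or saline (ip or oral). Percent change in riding time versus controls; ED50 is the dose giving a 50% decrease, by probit analysis.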

Mus musculus [7] = assay: Compound was tested for mortality in mice when administered perorally; assay type: functional; details: po
How it was run: (§5)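 Groups of five male Royal Hart mice (20–25 g) received test drug ip or orally 1 h before seizure induction with SaH 41-178 (50.0 mg/kg ip). ED50 is the dose preventing tonic convulsions or death in 50% of animals, by probit analysis.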

Mus musculus [8] = assay: Compound was tested for tonic convulsions when administered perorally; assay type: functional; details: po; how it was run: as §5
Mus musculus [9] = assay: Ataxia effect in mice was tested when the compound was administered perorally; assay type: functional; details: po
How it was run: (§6)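 Male Royal Hart mice (20–25 g) were dosed orally and scored in a modified Irwin behavioural observation screen. ED50 values (mg/kg) were estimated by probit analysis after Miller and Tainter, with at least 20 animals per drug. Values were reported as ED50 ± SE, or as the evaluation at the highest nontoxic dose used.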

Mus musculus [10] = assay: Compound was tested for reinduction of anesthesia in mice when administered intraperitoneally; assay type: functional; details: ip
How it was run: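 Male Royal Hart mice (20–25 g) anaesthetised with hexobarbital (70.0 mg/kg iv) were given drug ip as they regained the righting reflex (modified Winter method). ED50 is the dose producing loss of righting reflex for 10 min in 50% of mice, by probit analysis.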

Mus musculus [11] = assay: Compound was tested for rotarod motor coordination in mice when administered intraperitoneally; assay type: functional; details: ip
How it was run: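 Male Royal Hart mice (20–25 g), groups of five, were trained to ride a corrugated-paper-covered rod turning at 15 rpm for 60–90 s. They were retested 30 and 60 min after ip drug or saline. Percent change in rotarod time was taken against controls. ED50 is the dose cutting rotarod time by 50%, estimated by probit analysis. At least 20 animals per drug.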

Mus musculus [12] = assay: Compound was tested for mortality in mice when administered intraperitoneally; assay type: functional; details: ip
How it was run: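 Male Royal Hart mice (20–25 g), groups of five, dosed ip 1 h before SaH 41-178 (50.0 mg/kg ip) to evoke seizures. ED50 is the dose preventing death in 50% of animals, estimated by probit analysis. At least 20 animals per drug.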

Mus musculus [13] = assay: Hypomotility effect in mice was tested when the compound was administered intraperitoneally; assay type: functional; details: ip; how it was run: as §4
[14] = Acute toxicity in mice after 2 hours when administered perorally; assay type: organism-based; details: mouse, in vivo, po
How it was run: (§7)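 Male Royal Hart mice (20–25 g) dosed intraperitoneally or orally; deaths scored at 2 h and 72 h. LD50 (mg/kg) estimated by probit analysis (Miller–Tainter), with at least 20 animals per drug.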

[15] = Acute toxicity in rats after 2 hours when administered perorally; assay type: organism-based; details: rat, in vivo, po; how it was run: as §2
Rattus norvegicus [16] = assay: Ataxia effect in rats was tested when the compound was administered perorally; assay type: functional; details: po; how it was run: as §3
Mus musculus [17] = assay: Ataxia effect in mice was tested when the compound was administered intraperitoneally; assay type: functional; details: ip; how it was run: as §4
[18] = Acute toxicity in mice after 72 hours when administered perorally; assay type: organism-based; details: mouse, in vivo, po; how it was run: as §7
Mus musculus [19] = assay: Prehensile effect in mice was tested when the compound was administered intraperitoneally; assay type: functional; details: ip; how it was run: as §4
Mus musculus [20] = assay: Docility effect in mice was tested when the compound was administered perorally; assay type: functional; details: po; how it was run: as §1
Mus musculus [21] = assay: Ability to reinduce anesthesia in mice as a measure of in vivo sedative-hypnotic activity; assay type: functional
How it was run: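 Male Royal Hart mice (20–25 g) were anesthetized with hexobarbital 70.0 mg/kg iv. While they were regaining the righting reflex, compound was given ip. Reinduction was scored as loss of righting reflex for 10 min. ED50 (mg/kg) is the dose reinducing anesthesia in 50% of mice, estimated by probit analysis (Miller–Tainter).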

[22] = Acute toxicity in mice after 72 hours when administered intraperitoneally; assay type: organism-based; details: mouse, in vivo, ip; how it was run: as §7
Rattus norvegicus [23] = assay: Righting reflex effect in rats was tested when the compound was administered perorally; assay type: functional; details: po; how it was run: as §3
[24] = Acute toxicity in mice after 2 hours when administered intraperitoneally; assay type: organism-based; details: mouse, in vivo, ip; how it was run: as §7
Mus musculus [25] = assay: Compound was tested for tonic convulsions when administered intraperitoneally; assay type: functional; details: ip; how it was run: as §5
Mus musculus [26] = assay: Righting reflex effect in mice was tested when the compound was administered intraperitoneally; assay type: functional; details: ip; how it was run: as §4
Mus musculus [27] = assay: Righting reflex effect in mice was tested when the compound was administered perorally; assay type: functional; details: po; how it was run: as §6
Rattus norvegicus [28] = assay: Righting reflex effect in rats when the compound was administered perorally; details: po
[29] = Acute toxicity in mice after 2 hours administration perorally; assay type: organism-based; details: mouse, in vivo, po; how it was run: as §7
Mus musculus [30] = assay: Reinduction of anesthesia in mice when administered perorally was tested; assay type: functional; details: po
Monkey [31] = assay: Sleep latency in cebus monkey sleep was determined; shortened (65-85% at the threshold sleep-inducing dose); assay type: functional
Mus musculus [32] = assay: Compound was tested for rotarod motor coordination in mice when administered intravenously; assay type: functional; details: iv
Mus musculus [33] = assay: Ataxia effect in mice when the compound was administered po; assay type: functional
How it was run: (§8)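 Modified Irwin behavioral screen in male Royal Hart mice (20–25 g), dosed ip or orally, observed for 2 h after dosing. ED50 (mg/kg) estimated by probit analysis (Miller–Tainter), or evaluation at the highest nontoxic dose used. At least 20 animals per drug; ± SE.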

[34] = Acute toxicity in mice after 72 hours administration ip; assay type: organism-based; details: mouse, in vivo; how it was run: as §7
[35] = Acute toxicity in rats after 2 hours of administration perorally; assay type: organism-based; details: rat, in vivo, po; how it was run: as §2
Mus musculus [36] = assay: Compound was tested for mortality in mice when administered intravenously; assay type: functional; details: iv
Mus musculus [37] = assay: Prehensile effect in mice when the compound was administered perorally; assay type: functional; details: po; how it was run: as §1
Mus musculus [38] = assay: Ataxia effect in mice when the compound was administered ip; assay type: functional; how it was run: as §8
Felis catus = assay: Tested to induce segmental reflexes in cat when given at a dose of 1-4 mg/Kg intravenously; Caused respiratory failure and death; assay type: organism-based; details: in vivo, iv
How it was run: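 Chloralose-anaesthetised intact cats. The monosynaptic patellar reflex was evoked by solenoid-hammer tendon tap and the knee jerk recorded. The polysynaptic flexor reflex was recorded as tibialis anticus contraction on electrical popliteal nerve stimulation.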

Mus musculus [39] = assay: Hypomotility effect in mice when the compound was administered intraperitoneally; assay type: functional; details: ip; how it was run: as §8
[40] = Acute toxicity in rats after 72 hours of administration perorally; assay type: organism-based; details: rat, in vivo, po; how it was run: as §2
Mus musculus [41] = assay: Righting reflex effect in mice when the compound was administered intraperitoneally; assay type: functional; details: ip; how it was run: as §8
Monkey [42] = assay: Tested for its activity towards cebus monkey sleep relative to methaqualone at 3-9 hours of duration; 4-64 times potent; assay type: functional
[43] = Acute toxicity in mice after 72 hours administration perorally; assay type: organism-based; details: mouse, in vivo, po; how it was run: as §7
Mus musculus [44] = assay: Righting reflex effect in mice when the compound was administered perorally; assay type: functional; details: po; how it was run: as §8
Mus musculus [45] = assay: Prehensile effect in mice when the compound was administered intravenously; assay type: functional; details: iv
[46] = Acute toxicity in mice after 2 hours administration ip; assay type: organism-based; details: mouse, in vivo; how it was run: as §7
Rattus norvegicus [47] = assay: Ataxia effect in rats when the compound was administered perorally; details: po
Rattus norvegicus [48] = assay: Hypomotility effect in rats when administered perorally; details: po

Work on `Cc1ccccc1-n1c(C)nc2ccccc2c1=O` [METHAQUALONE] yielded an ED50 (Mus musculus [1]) of 30 mg/kg, an LD50 at 72 h [2] of 185 mg/kg and an ED50 (Rattus norvegicus [3]) of 44 mg/kg. For the same molecule, the ED50 (Mus musculus [4]) was 25 mg/kg, the ED50 (Mus musculus [5]) was 31 mg/kg and the ED50 (Mus musculus [6]) was 36 mg/kg. The ED50 (Mus musculus [7]) was 45 mg/kg, the ED50 (Mus musculus [8]) was 39 mg/kg and the ED50 (Mus musculus [9]) was 23 mg/kg. For the same molecule, the ED50 (Mus musculus [10]) was 19 mg/kg, the ED50 (Mus musculus [11]) was 25 mg/kg and the ED50 (Mus musculus [12]) was 25 mg/kg. The ED50 (Mus musculus [13]) was 34 mg/kg, the LD50 at 2 h [14] was greater than 400 mg/kg and the LD50 at 2 h [15] was greater than 800 mg/kg. For the same molecule, the ED50 (Rattus norvegicus [16]) was 23 mg/kg, the ED50 (Mus musculus [17]) was 29 mg/kg and the LD50 at 72 h [18] was greater than 400 mg/kg. The ED50 (Mus musculus [19]) was 37 mg/kg, the ED50 (Mus musculus [20]) was 20 mg/kg and the ED50 (Mus musculus [21]) was 20 mg/kg. It also gave an LD50 at 72 h [22] of 470 mg/kg, an ED50 (Rattus norvegicus [23]) of 52 mg/kg and an LD50 at 2 h [24] of 565 mg/kg. For the same molecule, the ED50 (Mus musculus [25]) was 25 mg/kg, the ED50 (Mus musculus [26]) was 34 mg/kg and the ED50 (Mus musculus [27]) was 23 mg/kg.

Work on `CC1(C)OC(C)(C)c2c1ncc(-c1ccccc1)[n+]2[O-].Cl` yielded an ED50 (Mus musculus [21]) of 1000 mg/kg.

In the case of `CC1(C)OC(C)(C)c2c1nnc(-c1cccc([N+](=O)[O-])c1)[n+]2[O-]`, the ED50 (Rattus norvegicus [28]) was 118 mg/kg, the LD50 at 2 h [29] was greater than 400 mg/kg and the ED50 (Mus musculus [6]) was greater than 1000 mg/kg. For the same molecule, the ED50 (Mus musculus [30]) was 72 mg/kg, the ED50 (Mus musculus [8]) was greater than 1000 mg/kg and the Sleep latency (Monkey [31]) was 65%. For the same molecule, the ED50 (Mus musculus [32]) was 51 mg/kg, the ED50 (Mus musculus [33]) was 39 mg/kg and the LD50 at 72 h [34] was greater than 235 mg/kg. The LD50 at 2 h [35] was greater than 800 mg/kg, the ED50 (Mus musculus [36]) was 54 mg/kg and the ED50 (Mus musculus [37]) was 54 mg/kg. The ED50 (Mus musculus [38]) was 130 mg/kg, the Activity (Felis catus) was “Caused respiratory failure and death” and the ED50 (Mus musculus [39]) was 50 mg/kg. The LD50 at 72 h [40] was greater than 800 mg/kg, the ED50 (Mus musculus [41]) was 123 mg/kg and the Relative potency (Monkey [42]) was 4. For the same molecule, the LD50 at 72 h [43] was greater than 400 mg/kg, the ED50 (Mus musculus [44]) was 55 mg/kg and the ED50 (Mus musculus [45]) was 125 mg/kg. The ED50 (Mus musculus [21]) was 72 mg/kg, the ED50 (Mus musculus [25]) was 54 mg/kg and the LD50 at 2 h [46] was greater than 400 mg/kg. The ED50 (Rattus norvegicus [47]) was 39 mg/kg and the ED50 (Rattus norvegicus [48]) was 37 mg/kg.

`CC1(C)OC(C)(C)c2nc(-c3ccccn3)nnc21` gave an ED50 (Mus musculus [21]) of 21 mg/kg.

`CC1(C)C/C(=N\Nc2ccccc2[N+](=O)[O-])C(C)(C)O1` showed an ED50 (Mus musculus [21]) of 1000 mg/kg.

From ChEMBL document CHEMBL1121825, “A potent, new, sedative--hypnotic agent: 5,7-dihydro-5,5,7,7-tetramethyl-3-(3-nitrophenyl)furo[3,4-e]-as-triazine 4-oxide” (J Med Chem, 1981)
